RGS4 pot: RGS4 potentiation or activation | B-score at 10 µM | AID 463111 | actives 0.92% (n = 310,000) | HEK293 M3R/inducible RGS4, carbachol calcium flux Fluo4; active compounds read low;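 active = B-score of the integrated calcium signal more than 4 SD below the library mean, with starting fluorescence not abnormally high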;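 also: negative B-score means reduced calcium response which marks RGS4 activation or potentiation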
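Material: M3R-expressing HEK293 line, RGS4 induced by doxycycline | Schedule: Overnight RGS4 induction, 30 min dye load 37 °C, 20 min compound RT | Measured by: Fluo4 fluorescence kinetic imaging of calcium | Read-out: Integrated calcium ratio converted to B score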
MrgX1 agonist: agonists of human MrgX1 receptor; MrgX1-HEK293 cells, Fluo-4 calcium fluorescence, agonist mode; active compounds read high; Q96LB2; actives 0.44% (n = 310,000); B-score at 10 µM;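 active = calcium response B-score plate-corrected fluorescence ratio at least 3 library SD, with starting fluorescence B-score inside 5 SD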
Target sequence (Q96LB2 whole entry, looked up): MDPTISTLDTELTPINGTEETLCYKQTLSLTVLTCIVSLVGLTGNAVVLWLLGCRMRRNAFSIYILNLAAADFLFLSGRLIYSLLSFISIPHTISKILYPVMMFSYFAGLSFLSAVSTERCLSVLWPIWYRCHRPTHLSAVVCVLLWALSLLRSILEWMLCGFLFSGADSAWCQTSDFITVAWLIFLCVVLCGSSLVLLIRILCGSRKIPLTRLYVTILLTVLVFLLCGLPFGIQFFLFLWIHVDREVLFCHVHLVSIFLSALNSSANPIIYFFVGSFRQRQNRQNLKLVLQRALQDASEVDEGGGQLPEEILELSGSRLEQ
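Test system: HEK293 cells stably expressing human MrgX1 receptor; amount: 15,000 cells per well; doses: compound delivered in addition one of three; times: overnight plating before 1 h dye loading; detection: Fluo-4 NW calcium-flux fluorescence, kinetic read; read-out basis: B-scored fluorescence response ratio; controls: positive and negative controls per plate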
MrgX1 antagonist: antagonists of human MrgX1 receptor. MRGX1-HEK293 calcium flux, Fluo-4, BAM8-22 antagonism; active compounds read low. B-score at 10 µM. actives 1.3% (n = 310,000);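 active = calcium-response B-score plate-corrected more than 3 library SD below zero, starting fluorescence within 5 deviations, no agonist response on first addition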;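 also: peak minus trough fluorescence over baseline after final BAM8-22 challenge near maximal dose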
RGS4 inh: human RGS4 inhibition; P49798; HEK293 M3R/RGS4 inducible, Fluo-4 calcium flux; active compounds read high; triggered by carbachol at its EC20; B-score at 10 µM; actives 0.45% (n = 310,000);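 active = B-score, a plate-corrected calcium signal, over three deviations above library mean, with baseline fluorescence within five deviations of library mean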;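 also: RGS4 expression induced by doxycycline in cells with stable M3 receptor; B-score is computed from the integrated fluorescence ratio over baseline after carbachol; higher B-score means a larger calcium signal and so more RGS4 inhibition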
MrgX1 PAM: allosterically activates human MrgX1 receptor signaling | AID 588675 | actives 0.63% (n = 310,000) | B-score at 10 µM | MrgX1-HEK293, Fluo-4 calcium flux, FDSS; active compounds read high;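 active = plate-corrected calcium response at least 3 library SD above typical, normal starting fluorescence, not activating the receptor alone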;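 also: compound read alongside a low EC10 to EC30 dose of BAM8-22 agonist; peak minus trough fluorescence over baseline measured at the second addition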
Starred values were filed as active, the others as inactive; i = inactive. Shown are actives, neighbours in structure and some others; about 3.5% of the full set was active somewhere.

SMILES	RGS4 pot	MrgX1 agonist	MrgX1 antagonist	RGS4 inh	MrgX1 PAM
COC(=O)c1ccc(-c2noc(CN(Cc3nccn3C)C(C)C)n2)cc1	-7.5*	i	i	i	i
COc1ccc(-c2csc(Nc3ccccn3)n2)cc1OC	i	i	i	i	i
O=C(Cc1ccc(Cl)cc1)Nc1ccccc1N1CCN(C(=O)c2ccccc2)CC1	-7.1*	i	i	i	i
CCOC(=O)c1ccc(NC(=S)N2CCSC2c2ccc(OC)cc2)cc1 (centres undefined)	i	i	i	i	i
COc1cc(-c2noc(C)c2-c2ccc3[nH]ccc3c2)cc(OC)c1OC	-7.2*	i	i	i	i
Cc1ccc(SCc2[nH]nc3c2C2(CCSCC2)C(C#N)=C(N)O3)cc1	i	i	i	i	i
O=S1(=O)N(Cc2ccccc2F)CCCN1Cc1c(F)cccc1Cl	i	i	i	i	i
COc1ccccc1/C=C\C(=O)NCC(=O)N/N=C(/C)c1cccc([N+](=O)[O-])c1	i	i	i	i	i
COc1ccccc1-c1coc2cc(OC(=O)N3CCOCC3)ccc2c1=O	i	i	i	i	i
Cn1nc(-c2ccccc2)c(C#N)c1Sc1cccc(Cl)c1	-7.3*	i	i	i	i
CCOc1ccc(C(=O)Nc2ccc(NC(=O)c3cccs3)cc2)cc1[N+](=O)[O-]	i	i	-7.3*	i	i
COc1ccc(Br)cc1S(=O)(=O)NCc1ccccc1	i	i	-4.9*	i	i
COc1ccc(N(CC(=O)Nc2ccccc2OC)S(=O)(=O)c2ccc(NC(C)=O)cc2)cc1	i	i	i	i	i
c1ccc(Nc2ncnc3sc4c(c23)CCC4)cc1	i	i	i	i	i
O=c1cc(-c2ccccc2)c2c(O)cc(O)cc2o1	i	29*	i	i	i
CC(C)[N+](C)(C)CC#CC(O)(c1ccccc1)c1ccccc1	-7.8*	i	i	i	i
N=C1/C(=C/c2ccc(-c3cccc(C(=O)O)c3)o2)C(=O)N=C2SC=C(c3ccccc3)N12	-8.4*	i	-7.6*	i	i
OCCN1CCN(C2Cc3cc(Cl)ccc3Sc3ccc(Cl)cc32)CC1 (centres undefined) (tested in a mixture with another compound)	i	i	i	i	i
CNc1nc(C)c([N+](=O)[O-])c(Nc2ccc(OC)cc2)n1	i	i	i	i	i
CC(=O)c1ccccc1Oc1cc(NN2CCCCC2)c([N+](=O)[O-])cc1[N+](=O)[O-]	-8.3*	i	i	i	i
Cc1ccc(CCNC(=O)c2nnn(-c3cccc(C)c3)c2N)cc1	i	i	i	i	i
CCCCN1CCN=C1Nc1ccccc1	i	i	i	i	i
O=C(N/N=C/c1ccc[nH]1)c1ccc(COc2cccc3cccnc23)cc1	i	i	-7.2*	i	7.8*
[O-][n+]1cccc2c(Br)cc(Br)c(O)c21	i	i	-4.7*	i	i
CCOCCCNC(=O)c1ccc(/C=C2\Oc3ccccc3N(C)C2=O)cc1	i	i	i	i	i
Cc1ccc(C(=O)NCC(=O)NCCc2ccc(S(N)(=O)=O)cc2)s1	i	i	i	i	i
COc1ccc2c(c1)c1nc3ccccc3nc1n2Cc1ccc(OC(C)C)c(OC)c1	i	i	-6.7*	i	i
Cn1c(=O)c(C(=O)NNC(=O)c2ccccc2Br)c(O)c2ccccc21	i	i	i	i	8.4*
c1nc(N2CCOCC2)c2c3c(sc2n1)CCCC3	i	i	i	i	i
O=C(NCCN1CCOCC1)c1cc(Sc2ccccc2Cl)nc2ccccc12	i	i	i	i	i

Compound activity (PubChem BioAssay)
